These results are taken from ChEMBL document CHEMBL1129598, “Design, synthesis, and in vitro evaluation of cyclic nitrones as free radical traps for the treatment of stroke” (J Med Chem, 1996).

Each structure is given as a SMILES string. pIC50: −log10 of the molar value.

The nature of data set [1]: In vitro inhibition of oxidation of soybean phosphatidylcholine liposomes using lipid peroxidation assay. The format is functional, Glycine max. In short, it runs like this: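 Soybean phosphatidylcholine liposomes were oxidised with an Fe²⁺/Fe³⁺ mixture to start peroxidation, with test agent present, and oxidation products were then analysed. A reference cyclic nitrone was run as an internal standard in each experiment. Runs were rejected if its value deviated by more than 15% from its established value.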

Data set [2] in a line: lipophilicity of the compound. Type of data set: physicochemical. The conditions noted are these: reversed-phase HPLC. In short, it runs like this: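 Lipophilicity was measured by reversed-phase HPLC as log k′_w. Samples at 0.5 mg/mL in MeOH were run on a C18 column (15 cm × 4.6 mm, 5 µm). Elution used 32–62% MeOH in pH 7.4 phosphate buffer, at three MeOH levels per compound.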

The term pIC50 denotes −log10 of the IC50, conventionally taken in molar units.

Compound `CC1(C)Cc2ccccc2C=[N+]1[O-]` gave a pIC50 in data set [1] of 2.78. For the same compound, in data set [2], the “Log K'W” value amounted to 1.9.

On to `CC(C)(C)/[N+]([O-])=C/c1ccccc1`, for which the pIC50 in data set [1] was 1.84.

In data set [1], `[O-][N+]1=Cc2ccccc2CCC12CCCCC2` showed a pIC50 of 3.14. Besides, the “Log K'W” value in data set [2] is listed as 2.99.

In turn, `CC1(C)c2cc(O)ccc2C=[N+]1[O-]` had a pIC50 in data set [1] of 3.09. Besides, the “Log K'W” value in data set [2] is reported as 0.68.

For `CC1(C)Cc2sccc2C=[N+]1[O-]`, the pIC50 in data set [1] was 2.80. For the same compound, the “Log K'W” value in data set [2] was determined as 1.57.

With `[O-][N+]1=Cc2ccccc2CCC12CCOCC2`, in data set [1], the pIC50 is 3.51. In addition, the “Log K'W” value in data set [2] amounted to 1.98.

With `COc1ccc2c(c1)C(C)(C)[N+]([O-])=C2`, the pIC50 in data set [1] was 3.04. For the same compound, the “Log K'W” value in data set [2] was found to be 1.75.

In turn, `CC1(C)Cc2ccoc2C=[N+]1[O-]` showed a pIC50 in data set [1] of 2.97. Further, the “Log K'W” value in data set [2] was determined as 1.16.

In data set [1], `CC1(C)Cc2c(ccc3ccccc23)C=[N+]1[O-]` gave a pIC50 of 4.00. In addition, in data set [2], the “Log K'W” value is 2.67.

`CC1(C)Cc2ccsc2C=[N+]1[O-]` showed a pIC50 in data set [1] of 2.76. The “Log K'W” value in data set [2] is reported as 1.47.

In the case of `COc1cccc2c1C=[N+]([O-])C2(C)C`, the pIC50 in data set [1] was 2.96. Moreover, the “Log K'W” value in data set [2] was found to be 1.98.

`CC1(C)c2ccccc2C=[N+]1[O-]` had a pIC50 in data set [1] of 2.87. The “Log K'W” value in data set [2] stood at 1.61.

With `Cc1cc2c(c(C)c1O)CCC(C)(C)[N+]([O-])=C2`, in data set [1], the pIC50 is 4.66. The “Log K'W” value in data set [2] was 2.29.

As for `CC1(C)Cc2ccc3ccccc3c2C=[N+]1[O-]`, the pIC50 in data set [1] is 4.16. Moreover, the “Log K'W” value in data set [2] is 2.69.

As to `[O-][N+]1=Cc2ccccc2CC12CCOCC2`, in data set [1], the pIC50 is 2.91. Besides, the “Log K'W” value in data set [2] amounted to 1.65.

`Cc1cc2c(c(C)c1O)CC(C)(C)[N+]([O-])=C2` had a pIC50 in data set [1] of 4.18. Moreover, the “Log K'W” value in data set [2] was found to be 1.82.
